The text below walks through data of ChEMBL document CHEMBL1143217, “Bioisosteric replacement of dihydropyrazole of 4S-(-)-3-(4-chlorophenyl)-N-methyl-N'-[(4-chlorophenyl)-sulfonyl]-4-phenyl-4,5-dihydro-1H-pyrazole-1-caboxamidine (SLV-319) a potent CB1 receptor antagonist by imidazole and oxazole” (2008).

Structures can show the parent of a compound that is named as a salt.

One assay has as its system Rattus norvegicus. As to the kind of experiment: Inhibition of 5% sucrose solution intake in Zucker fa/fa rat at 10 mg/kg, po on day 7 after 1 hr. It counts as functional. A digest of the protocol:
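Female Zucker fa/fa rats (10–12 weeks, 300–350 g) were trained on six consecutive days, without food or water during sessions. On day 7 they were randomized (n = 6/group) and dosed orally at 10 mg/kg in 0.5% CMC-Na/water (2 mL/kg). One hour later they had 5% sucrose for 4 h. Intake (g) and % inhibition vs control; mean ± SEM; one-way ANOVA with Dunnett's test.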

The target of assay [1] is Cannabinoid receptor 1 (Homo sapiens) (UniProt P21554). Briefly: Antagonist activity at human CB1 receptor expressed in CHO cells assessed as forskolin-induced cAMP accumulation per ug of protein at 10 uM in presence of WIN-55212-2. It counts as functional, cell-based. In outline:
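CHO-K1 cells stably expressing human CB1 were kept in HAM's F12 with 10% heat-inactivated dialyzed FBS and 0.8 mg/mL G-418. Cells were seeded at 50,000/well, grown 16–18 h, then preincubated 30 min at 37 °C with 0.25% fatty-acid-free BSA, IBMX 0.1 mM and RO20-1724 0.1 mM. Drugs were added for 5 min, then forskolin (10, final) for 20 min. Cells were lysed in 0.1 N HCl/0.1% Triton for cAMP ELISA. Mean ± SD, duplicate, ≥3 experiments.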
(In general: cAMP levels reflect the balance of adenylyl cyclase and phosphodiesterase activity.)

Chain of Cannabinoid receptor 1 (Homo sapiens) (P21554 whole entry): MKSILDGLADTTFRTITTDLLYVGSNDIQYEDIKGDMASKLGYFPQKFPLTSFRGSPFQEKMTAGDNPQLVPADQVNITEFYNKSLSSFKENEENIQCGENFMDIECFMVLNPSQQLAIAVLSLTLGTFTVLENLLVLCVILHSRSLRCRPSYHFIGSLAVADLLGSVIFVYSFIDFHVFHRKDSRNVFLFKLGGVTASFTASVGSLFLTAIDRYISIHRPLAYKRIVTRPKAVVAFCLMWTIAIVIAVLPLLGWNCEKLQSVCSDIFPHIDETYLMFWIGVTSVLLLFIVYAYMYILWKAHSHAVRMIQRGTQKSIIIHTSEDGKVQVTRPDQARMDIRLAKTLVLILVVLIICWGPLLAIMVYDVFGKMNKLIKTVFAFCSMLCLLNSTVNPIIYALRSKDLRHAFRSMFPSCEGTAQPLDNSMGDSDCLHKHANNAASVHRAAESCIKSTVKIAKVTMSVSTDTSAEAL

The inhibition in vivo is the percentage by which the read-out fell short of the control. Low values mean a weak effect, high ones a strong effect. In the case of `CN/C(=N/S(=O)(=O)c1ccc(Cl)cc1)C1CN(c2ccccc2)C(c2ccc(Cl)cc2)=N1` (configuration not stated), the inhibition in vivo at 10 mg/kg in the assay with Rattus norvegicus was determined as 14.4%. Also, in assay [1], the Activity amounted to 1.22 pmol.
Turning to `Cc1c(C(=O)NN2CCCCC2)nn(-c2ccc(Cl)cc2Cl)c1-c1ccc(Cl)cc1` [RIMONABANT HYDROCHLORIDE], testing at 10 mg/kg in the assay with Rattus norvegicus gave an inhibition in vivo of 36.1%.
In the assay on Rattus norvegicus, `CN/C(=N/S(=O)(=O)c1ccc(Cl)cc1)c1nc(-c2ccc(Cl)cc2)c(-c2ccccc2)o1` displayed an inhibition in vivo at 10 mg/kg of 0.6%. The Activity in assay [1] was determined as 1.3 pmol.
As for `CN/C(=N/S(=O)(=O)c1ccc(Cl)cc1)c1cn(-c2ccc(Cl)cc2)c(-c2ccccc2)n1`, in the assay with Rattus norvegicus, 10 mg/kg produced 6.7% inhibition in vivo. Also, the Activity in assay [1] stood at 0.55 pmol.
With `CN/C(=N/S(=O)(=O)c1ccc(Cl)cc1)c1nc(-c2ccccc2)c(-c2ccc(Cl)cc2)o1`, the inhibition in vivo at 10 mg/kg with Rattus norvegicus was determined as 4.3%. Further, in assay [1], the Activity turned out to be 0.6 pmol.
`CN/C(=N/S(=O)(=O)c1ccc(Cl)cc1)C1CN(c2ccc(Cl)cc2)C(c2ccccc2)=N1` (configuration not stated) yielded an inhibition in vivo at 10 mg/kg in the assay with Rattus norvegicus of 2.2%. Further, the Activity in assay [1] is 0.94 pmol.
In the assay with Rattus norvegicus, `CN/C(=N\S(=O)(=O)c1ccc(Cl)cc1)N1C[C@H](c2ccccc2)C(c2ccc(Cl)cc2)=N1` [IBIPINABANT] displayed an inhibition in vivo at 10 mg/kg of 37.6%.
